In paper PMC5518789 (Journal of bone and mineral research : the official journal …, 2017):
“Also recorded” adds a separate entry of the source.

What was measured:
[1] = tested on: PTHrP(12-48) polyclonal Ab; assay: Dot blot with PTHrP; format: binding, chicken; settings: nitrocellulose, nondenaturing, 100, 10 and 1 ng, chemiluminescence
Outline: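 The peptide panel (test peptide, PTHrP(1-141), PTHrP(1-37), PTH(1-34), IL-8) was spotted at 100, 10 and 1 ng on nitrocellulose without denaturation. The probe was a chicken polyclonal IgY raised against the KLH-conjugated test peptide, depleted of PTHrP(1-37) by negative selection and affinity-purified on a test-peptide column. Detection was by chemiluminescence.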

PTHrP(1-15)-mAb = assay: Dot blot with PTHrP; format: binding; settings: nitrocellulose, 100, 10 and 1 ng, chemiluminescence
Outline: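 The test peptide, PTHrP(1-141), PTHrP(1-37), PTH(1-34) and IL-8 were each spotted at 100, 10 and 1 ng onto nitrocellulose under nondenaturing conditions. Blots were probed with an N-terminal PTHrP(1-15) monoclonal antibody and developed by chemiluminescence.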

[2] = tested on: PTHR1 (PTHR1-expressing SaOS2 cells); assay: Competitive cAMP ELISA in SaOS2 cells; format: cell-based, human; settings: PTH(1-34) 1 and 10 nM, 10 min, IBMX pretreatment, representative of three independent experiments
Outline: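 SaOS2 cells were grown in RPMI 1640 with 10% FBS and antibiotics at 37°C and 5% CO₂, with medium changed every 3 days. Confluent cultures were serum-starved for 6 h, pretreated with IBMX for 15 min, then exposed to ligand for 10 min. Cells were lysed, and cAMP was quantified by a competitive ELISA kit following the manufacturer's protocol.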

[3] = tested on: PTHR1 (PTHR1-expressing SaOS2 cells); settings: cited from earlier work
[4] = tested on: human OCLs and their precursors (PBMCs); assay: Internalization assay in human osteoclasts and precursors; format: cell-based
Outline: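 Thawed human PBMCs were seeded at 500,000 cells/well on chamber slides in alpha-MEM + 10% FBS with mCSF (25 ng/mL) ± RANKL (50 ng/mL) at 37°C, 5% CO₂. On day 7, test peptide (100 nM) was added with serum for 15, 30, 60 or 90 min. Cells were fixed in 4% paraformaldehyde (4°C, 15 min), permeabilised with 0.02% Triton X-100 and blocked with BlokHen 1:10. They were stained with chicken anti-test-peptide antibody plus DAPI, with a no-primary control, and imaged by fluorescence or confocal microscopy.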

[5] = tested on: PTHR1 (SaOS2 or any other PTHR1-expressing cell); assay: PTHR1 antagonism of PTHrP; format: cell-based, human; settings: data not shown
PTHrP(12-48) Ab = assay: Western blot with PTHrP; format: binding, chicken; settings: SDS-PAGE (12%) immunoblot; PTHrP(12-48) 1 mM, 100 µM, 10 µM; two independent series of experiments
Outline: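 Peptides and IL-8 were run on 12% SDS-PAGE and transferred to nitrocellulose. Blots were blocked for 30 min in BlokHen (1:10 in water), then washed in PBS with 0.05% Tween-20. They were probed with chicken polyclonal IgY (raised against KLH-conjugated PTHrP(12-48) and PEG-precipitated from egg yolk) or a PTHrP(1-15) monoclonal, then a secondary antibody. Detection was by chemiluminescence. Blots were stripped for 30 min at RT and reprobed for IL-8.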

[6] = tested on: human OCL precursors and differentiated OCLs (PBMCs); assay: Cleaved caspase 3; format: cell-based; settings: for total cells positive for cleaved caspase-3, controls day 0: OCL precursors, vehicle or mCSF without or with RANKL on day 0, 24 h
Outline: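 Frozen human PBMCs were thawed at 37°C and seeded at 500,000 cells/well on chamber slides in alpha-MEM + 10% FBS with mCSF (25 ng/mL) ± RANKL (50 ng/mL) at 37°C, 5% CO₂. Cells were treated 24 h with test peptide (50 nM) or TNFα (200 ng/mL) on day 0 or day 7. They were then fixed, permeabilised and stained with anti-cleaved caspase 3 (Asp175) at 1:400 plus a 1 h secondary, with DAPI nuclei. Positive cells were counted by fluorescence or confocal microscopy.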

[7] = tested on: mesenchymal lineage cells; assay: Effect on mesenchymal lineage cells; format: cell-based; settings: in vitro or in vivo; data not shown
[8] = tested on: other resident bone and bone marrow cells; assay: Uptake in other resident bone and bone marrow cells; format: cell-based; settings: in vitro or in vivo; data not shown
cells (PTHR1-dependent) = settings: cited from earlier work
[9] = tested on: human OCL precursors / OCLs (PBMCs); assay: Osteoclastogenesis, TRAP+ MNC count; format: cell-based; settings: RANKL 50 ng/mL + mCSF 25 ng/mL versus mCSF; day 10; Fig. 3A, p < 0.001

## IL-8: interleukin 8, control in dot blots
[1]
  recognition by PTHrP(12-48) Ab: not recognized by either PTHrP Ab
PTHrP(1-15)-mAb
  recognition by PTHrP(1-15) mAb: not recognized by either PTHrP Ab

## PTH(1-34): activates cAMP production via PTHR1, used as a positive control (SVSEIQLMHNLGKHLNSMERVEWLRKKLQDVHNF; Parathyroid hormone; UniProt P01270 32-65, looked up, fragment)
[2]
  cAMP production (positive control): stimulated cAMP production; also recorded: stimulated the expected increase in cAMP
[3]; 50 nM
  activation of cAMP production via PTHR1 (literature): activates cAMP production via PTHR1

## PTHrP(1-36): PTHR1 ligand to which SaOS2 cells respond [reference compound]
[4]; PTHrP(1-36), similar treatment (Supplemental Fig. 2)
  internalization into day 7 cells: no internalization
[3]; SaOS2 cells, 36 (response), 42 (Gαs)
  SaOS2 response / activation of Gαs: trigger the activation of Gαs

## PTHrP(1-37): N-terminal peptide used in dot blots and ELISA
PTHrP(1-15)-mAb
  recognition by PTHrP(1-15) mAb: recognized an antigen present in full-length PTHrP(1-141) as well as PTHrP(1-37)

## PTHrP(1-141): full-length recombinant PTHrP, gift of Dr. T.J. Martin
[1]
  recognition by PTHrP(12-48) Ab: but not PTHrP(1-141)
PTHrP(1-15)-mAb
  recognition by PTHrP(1-15) mAb: recognized an antigen present in full-length PTHrP(1-141)

## PTHrP(12-48): unique peptide fragment of parathyroid hormone-related protein (PTHrP); New England Peptides Inc. (GKSIQDLRRRFFLHHLIAEIHTAEIRATSEVSPNSKP; Parathyroid hormone-related protein; UniProt P12272 48-84, looked up, fragment)
[5]; SaOS2 or any other PTHR1-expressing cell
  antagonist or partial antagonist action at PTHR1: unable to show any significant antagonist or partial antagonist actions
[5]
  antagonism of PTHrP(1-36) agonist activity at PTHR1: nor does PTHrP(12-48) antagonize agonist activity of PTHrP(1-36) at the PTHR1
PTHrP(1-15)-mAb
  recognition by PTHrP(1-15) mAb: but not PTHrP(12-48)
PTHrP(12-48) Ab
  recognition by PTHrP(12-48) Ab: specifically recognized the 4-kDa PTHrP(12-48); also recorded: specifically recognized by PTHrP(12-48) Ab
[4]; 100 nM, day 7 cells, immunofluorescence
  time to internalization into primary human OCLs and their precursors: ≤ 60 min
[4]; 100 nM, in presence of serum, day 7 cells, mCSF (25 ng/mL)+RANKL (50 ng/mL), 15, 30, 60 and 90 min, immunofluorescence, three independent experiments
  internalization into OCLs: observed in OCLs 60 min after the addition
[4]; 100 nM, mCSF alone, Fig. 2H panel iv, immunofluorescence
  internalization into mononuclear cells (precursors): observed in mononuclear cells cultured in the presence of mCSF alone
[6]; 50 nM, 24 h, cells cultured for 7 days, Fig. 4C, D, p < 0.05
  cleaved caspase 3-positive cells, day 7: significantly increased the number of cleaved caspase 3-positive cells
[6]; PTHrP(12-48) 50 nM versus TNFα 200 ng/ml, 24 h
  cleaved caspase 3 increase compared with TNFα: comparable to the effects observed following treatment with TNFα
[7]
  effect on mesenchymal lineage cells: unable to show an effect of PTHrP(12-48) on mesenchymal lineage cells
[8]
  uptake in other resident bone and bone marrow cells: unable to show an effect of PTHrP(12-48) on mesenchymal lineage cells or observe any apparent uptake in other resident bone and bone marrow cells

## PTHrP(67-93): PTHrP fragment shown to translocate into cells (YLTQETNKVETYKEQPLKTPGKKKKGK; Parathyroid hormone-related protein; UniProt P12272 103-129, looked up, fragment)
Cells (PTHR1-dependent)
  translocation into cells: translocate into cells in a PTHR1-dependent fashion

## PTHrP(94-108): PTHrP fragment shown to translocate into cells (PGKRKEQEKKKRRTR; Parathyroid hormone-related protein; UniProt P12272 130-144, looked up, fragment)
Cells (PTHR1-dependent)
  translocation into cells: translocate into cells in a PTHR1-dependent fashion

B1: RANKL: receptor activator of NF-κB ligand, R&D Systems (protein, UniProt O14788 140-317, looked up)
Tumor necrosis factor ligand …: IRAEKAMVDGSWLDLAKRSKLEAQPFAHLTINATDIPSGSHKVSLSSWYHDRGWAKISNMTFSNGKLIVNQDGFYYLYANICFRHHETSGDLATEYLQLMVYVTKTSIKIPSSHTLMKGGSTKYWSGNSEFHFYSINVGGFFKLRSGEEISIEVSNPSLLDPDQDATYFGAFKVRDID
[9]
  number of TRAP+ MNCs, effect of RANKL: significantly increased the number of TRAP+ MNCs
[6]
  total cells positive for cleaved caspase-3, controls day 0: less than 25%

B2: mCSF: culture factor for osteoclast precursors, R&D Systems (protein, UniProt P07141 33-552, looked up)
Macrophage colony-stimulating …: KEVSEHCSHMIGNGHLKVLQQLIDSQMETSCQIAFEFVDQEQLDDPVCYLKKAFFLVQDIIDETMRFKDNTPNANATERLQELSNNLNSCFTKDYEEQNKACVRTFHETPLQLLEKIKNFFNETKNLLEKDWNIFTKNCNNSFAKCSSRDVVTKPDCNCLYPKATPSSDPASASPHQPPAPSMAPLAGLAWDDSQRTEGSSLLPSELPLRIEDPGSAKQRPPRSTCQTLESTEQPNHGDRLTEDSQPHPSAGGPVPGVEDILESSLGTNWVLEEASGEASEGFLTQEAKFSPSTPVGGSIQAETDRPRALSASPFPKSTEDQKPVDITDRPLTEVNPMRPIGQTQNNTPEKTDGTSTLREDHQEPGSPHIATPNPQRVSNSATPVAQLLLPKSHSWGIVLPLGELEGKRSTRDRRSPAELEGGSASEGAARPVARFNSIPLTDTGHVEQHEGSSDPQIPESVFHLLVPGIILVLLTVGGLLFYKWKWRSHRDPQTLDSSVGRPEDSSLTQDEDRQVELPV
[6]
  total cells positive for cleaved caspase-3, controls day 0: less than 25%
